# Screens as filed in PubChem.
# A selection follows.
# PGC1a Ac signal: raises PGC1a acetylation signal in U2OS cells; 0.21% of 350,000 active; U2OS PGC1a acetylation AlphaScreen, overnight; AID 651723; activation, % at 15.6 µM;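 active = every replicate reaching activation of at least 50%, whatever the mean replicate activation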;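 note: hits raise the AlphaScreen acetylation signal above neutral controls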
#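 System: Flag-PGC1a/GCN5 U2OS cells | Quantity: 7000 cells/well | Times: Overnight compound treatment, 37 °C | Measured by: AlphaScreen proximity luminescence, anti-acetyl-lysine antibody | Dosing: One concentration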
# Numbers without * were called inactive.
SMILES,PGC1a Ac signal
Cc1ccc(C)c(NC(=O)c2nnn(Cc3ccccc3)c2N)c1,-46.8
CC(=O)N(C)C[C@H]1Oc2ncc(C#CCc3ccccc3)cc2C(=O)N([C@@H](C)CO)C[C@H]1C,-52.0
COc1ccc(CN(C)C[C@@H]2Oc3ccc(NS(=O)(=O)c4c(C)noc4C)cc3C(=O)N([C@@H](C)CO)C[C@@H]2C)cc1,-55.8
COc1ccc(N(C)S(=O)(=O)c2cccc(C(=O)Nc3ccc(-n4cnnn4)cc3)c2)cc1,67.0*
CC(=O)ON=C1C=CC(=C(C#N)c2ccccc2)C=C1,-41.0
CCn1c(C(C)NC(=O)c2ccccc2C)n[nH]c1=S (centres undefined),-49.8
CC(C)C#Cc1cnc2c(c1)C(=O)N([C@H](C)CO)C[C@H](C)[C@H](CN(C)C(=O)c1ccccn1)O2,-44.8
CCCCn1c(SCC(=O)NCc2ccc3c(c2)OCO3)nnc1C(CC)N(C)C (centres undefined),-43.7
Cc1ccc(OC[C@H](O)[C@H](C)NC(C)C)c2c1CCC2,-44.9
C[C@H]1CN([C@@H](C)CO)C(=O)c2cccc(NC(=O)c3nc4ccccc4s3)c2O[C@H]1CN(C)Cc1ccc(C(=O)Nc2ccccc2N)cc1,103.9*
Cc1cc(=O)oc2cc(OCC(=O)OCC(=O)Nc3ccccc3F)ccc12,-44.8
C=CCNC(=O)c1ccc(CN2CCC(Cc3ccccc3)CC2)cc1,-47.6
FC(F)(F)c1ccc(Cl)c(-n2c(-c3cc(-c4ccco4)[nH]n3)n[nH]c2=S)c1,-43.5
O=C(Nc1cccc(C(F)(F)F)c1)c1sc(Cl)nc1C(F)(F)F,120.6*
CCC(CC)NC(=O)Cc1ccc(S(=O)(=O)N2CCOCC2)s1,52.4*
Cc1ccc(CC(=O)N2CCN(c3ccc([N+](=O)[O-])cc3)CC2)cc1,112.8*
O=C1C2C3C=CC(C4CC34)C2C(=O)N1/N=C/c1c[nH]c2ccccc12 (centres undefined),-106.0
O=C1C(c2ccccc2)C(c2ccccc2)NC(c2ccccc2)C1c1ccccc1 (centres undefined),55.3*
COc1ccc(NC(=O)/C(Cl)=C(/Cl)S(=O)Cc2ccc(Cl)cc2)cn1 (centres undefined),-100.2
C[C@@H]1CN([C@@H](C)CO)C(=O)c2cccc(NC(=O)C3CCCCC3)c2O[C@@H]1CN(C)CC1CCCCC1,-44.0
CCOC(=O)N1CCN(C(=O)c2cc(S(=O)(=O)N3CCCC3)cn2C)CC1,73.7*
O=C(Nc1ccc(F)cc1)N1CC(=O)N2[C@@H](CO)[C@@H](c3ccc(-c4ccccc4)cc3)[C@@H]2C1,-60.7
CN(C)S(=O)(=O)c1ccc(N2CCCC2)c(C(=O)NCc2cccc(C(F)(F)F)c2)c1,92.5*
O=C(OCn1ncc(Cl)c(Cl)c1=O)c1ccc(C(F)(F)F)cc1,154.5*
O=C1c2ccsc2SCCN1Cc1cccc(Cl)c1,50.3*
SMILES,PGC1a Ac signal
Cn1nc(C(C)(C)C)cc1NC(=O)C1(C)CCN1C(=O)C1(c2ccccc2)CCCC1 (centres undefined),-55.2
COc1ccc2c(c1)CC/C(=C/c1cc(OC)c(OC)c(OC)c1)C2=O,-52.5
CC1(Cc2ccc(Cl)cc2)C(=O)Nc2ccc(-c3cccnc3)cc21 (centres undefined),-45.9
CC(C)(C)c1ccc(CCC2OCC(C[N+]3(C)CCOCC3)O2)cc1 (centres undefined),-73.3
C=C1C(=O)C23CCC4C(C)(C(=O)OC)CCCC4(C)C2CCC1(O)C3 (centres undefined),-76.3
Cc1ccccc1Oc1cc(-n2ncc(Cl)c(Cl)c2=O)ncn1,-69.3
Cc1noc(C)c1S(=O)(=O)Nc1ccc2c(c1)C(=O)N([C@H](C)CO)C[C@H](C)[C@H](CN(C)C(=O)c1ccncc1)OCCCC[C@@H](C)O2,-41.1
Cc1cc(C)c2oc(C(=O)N(Cc3ccccc3)c3ccccn3)cc(=O)c2c1,-46.3
CCOC(=O)c1c(NC(=O)/C=C/C(=O)O)sc(C)c1-c1ccc(C(C)(C)C)cc1,-46.9
COc1ccc(F)cc1CN1CCN(CC(=O)N2CCc3ccccc32)CC1,-43.9
CN(C)c1ccc(/C=N/N=C2/NC(=O)/C(=C/c3ccc([N+](=O)[O-])cc3)S2)cc1,80.6*
C/C(=N\N1CCN(c2ccccc2)CC1)c1ccccc1O,-40.2
Cc1nc(SCC(=O)OCc2ccccc2)c(C#N)c(-c2ccccc2)c1C(=O)Nc1ccccc1,56.9*
CCC(=O)N[C@H]1CC[C@H](CCNC(=O)Nc2ccc(C(F)(F)F)cc2)O[C@H]1CO,-60.3
CN(C)S(=O)(=O)N1CCC(Cc2ccccc2)CC1,61.5*
O=[N+]([O-])c1ccc(N2CCN(C(=S)NCc3ccc(Cl)cc3)CC2)cc1,80.8*
C[C@H]1CN([C@@H](C)CO)C(=O)c2cc(C3=CCCC3)cnc2O[C@@H]1CN(C)C(=O)c1cccnc1,-53.2
CO[C@H]1CN(C)C(=O)c2cc(NC(=O)c3ccccc3F)ccc2OC[C@@H](C)N(C(C)=O)C[C@@H]1C,-130.3
C[C@@H]1CN([C@@H](C)CO)C(=O)c2cc(C#CC3CCCC3)cnc2O[C@H]1CN(C)C(=O)Nc1ccccc1,-44.6
O=C(N/N=C/c1ccc(F)cc1)c1c(O)c2ccccc2[nH]c1=O,-45.2
O=C(Nc1ccc(F)cc1)N1C[C@@H]2N[C@H](C1)C2c1ccc(/C=C/c2ccccc2)cc1 (some centres undefined),58.8*
Cc1ccc(-c2c(C#N)c(N)n(-c3ccccc3)c(=O)c2C#N)cc1,65.7*
O=C(Nc1ccc(F)cc1)c1ccccc1,-52.1
C[C@H](CO)N1C[C@H](C)[C@@H](CN(C)CC2CCCCC2)Oc2c(NC(=O)c3nc4ccccc4s3)cccc2C1=O,-54.8
